Assay results reported in ChEMBL document CHEMBL3286362, “Farnesyltransferase inhibitors: CAAX mimetics based on different biaryl scaffolds” (Bioorg Med Chem Lett, 2014).
Active and inactive are the calls of the source. No cut-off for these calls is given here.

Species on record: Rattus norvegicus
Assay: (§1) Inhibition of FTase-mediated RAS prenylation in RASMC after 72 hrs by Western blotting analysis
Method in brief: (§2)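 Rat aortic SMCs incubated 72 h with 25 to 400 µM of test ester or without it, alongside simvastatin 2 µM as positive control. Total cell lysates were prepared and Ras prenylation was assessed by Western blot with anti-Ras antibody (clone RAS10).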

| SMILES | inhibition |
| --- | --- |
| CSCC[C@H](NC(=O)c1ccc(NC(=O)Cc2csc(N)n2)cc1-c1ccoc1)C(=O)OC(C)C | Dose-dependent effect |

System: not listed separately
Assay: as §1
Set-up: species or system Rattus norvegicus
Method in brief: as §2

| SMILES | IC50 [µM] |
| --- | --- |
| CSCC[C@H](NC(=O)c1ccc(NC(=O)Cc2csc(N)n2)cc1-c1ccoc1)C(=O)OC(C)C | 100 |

Target: T1, Protein farnesyltransferase (Homo sapiens, UniProt P49354+P49356)
Assay: Inhibition of recombinant FTase (unknown origin) by spectrofluorimetric analysis
Assay type: protein-complex assay

| SMILES | IC50 [µM] |
| --- | --- |
| CSCC[C@H](NC(=O)c1ccc(OCC2COc3ccccc3O2)cc1-c1ccsc1)C(=O)O (stereo not given in full) | 5 |
| CSCC[C@H](NC(=O)c1ccc(NC(=O)Cc2csc(N)n2)cc1-c1ccoc1)C(=O)O | 2.8 |

Target: T1, Protein farnesyltransferase
Assay: Inhibition of recombinant FTase (unknown origin) at 20 uM by spectrofluorimetric analysis relative to control
Assay type: protein-complex assay
Method in brief: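 Fluorescence-based FTase activity assay; free acids screened at a single 20 µM concentration and percent inhibition determined.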

| SMILES | inhibition [%] |
| --- | --- |
| CSCC[C@H](NC(=O)c1ccc(OCC2COc3ccccc3O2)cc1-c1cccc2ccccc12)C(=O)O (stereo not given in full) | 41.7 |
| CSCC[C@H](NC(=O)c1ccc(NC(=O)Cc2csc(N)n2)cc1-c1ccco1)C(=O)O | 15.4 |
| CSCC[C@H](NC(=O)c1ccc(NC(=O)Cc2csc(N)n2)cc1-c1cccs1)C(=O)O | 53.8 |
| CSCC[C@H](NC(=O)c1ccc(OCC2COc3ccccc3O2)cc1-c1ccoc1)C(=O)O (stereo not given in full) | 48.7 |
| CSCC[C@H](NC(=O)c1ccc(OCC2COc3ccccc3O2)cc1-c1cncc2ccccc12)C(=O)O (stereo not given in full) | 14.5 |
| CSCC[C@H](NC(=O)c1ccc(OCC2COc3ccccc3O2)cc1-c1cccs1)C(=O)O (stereo not given in full) | 90 |
| CSCC[C@H](NC(=O)c1ccc(NC(=O)Cc2csc(N)n2)cc1-c1ccsc1)C(=O)O | 20.9 |
| CSCC[C@H](NC(=O)c1ccc(NC(=O)Cc2csc(N)n2)cc1-c1cccc2ccccc12)C(=O)O | 90.4 |
| CSCC[C@H](NC(=O)c1ccc(OCC2COc3ccccc3O2)cc1-c1ccsc1)C(=O)O (stereo not given in full) | 96.6 |
| CSCC[C@H](NC(=O)c1ccc(OCC2COc3ccccc3O2)cc1-c1ccco1)C(=O)O (stereo not given in full) | 51.5 |
| CSCC[C@H](NC(=O)c1ccc(NC(=O)Cc2csc(N)n2)cc1-c1cncc2ccccc12)C(=O)O | 0 |
| CSCC[C@H](NC(=O)c1ccc(NC(=O)Cc2csc(N)n2)cc1-c1ccoc1)C(=O)O | 98.7 |

Species on record: Rattus norvegicus
Assay: (§3) Growth inhibition of RASMC after 72 hrs by Coulter counting analysis
Assay type: functional
Method in brief: (§4)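 Proliferation of cultured rat aortic smooth muscle cells, with test agents given as isopropyl esters to aid membrane permeability; IC50 values derived.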

| SMILES | growth inhibition (GI) |
| --- | --- |
| CSCC[C@H](NC(=O)c1ccc(NC(=O)Cc2csc(N)n2)cc1-c1ccoc1)C(=O)OC(C)C | Dose-dependent effect |
| CSCC[C@H](NC(=O)c1ccc(OCC2COc3ccccc3O2)cc1-c1ccsc1)C(=O)OC(C)C (stereo not given in full) | inactive |
| CSCC[C@H](NC(=O)c1ccc(OCC2COc3ccccc3O2)cc1-c1cncc2ccccc12)C(=O)OC(C)C (stereo not given in full) | inactive |

System: not listed separately
Assay: as §3
Assay type: functional, Rattus norvegicus
Method in brief: as §4

| SMILES | IC50 [µM] |
| --- | --- |
| CSCC[C@H](NC(=O)c1ccc(NC(=O)Cc2csc(N)n2)cc1-c1cccc2ccccc12)C(=O)OC(C)C | 81 |
| CSCC[C@H](NC(=O)c1ccc(NC(=O)Cc2csc(N)n2)cc1-c1cccs1)C(=O)OC(C)C | 200 |
| CSCC[C@H](NC(=O)c1ccc(OCC2COc3ccccc3O2)cc1-c1cccs1)C(=O)OC(C)C (stereo not given in full) | 81 |
| CSCC[C@H](NC(=O)c1ccc(OCC2COc3ccccc3O2)cc1-c1cccc2ccccc12)C(=O)OC(C)C (stereo not given in full) | 155 |
| CSCC[C@H](NC(=O)c1ccc(NC(=O)Cc2csc(N)n2)cc1-c1ccoc1)C(=O)OC(C)C | 259 |
| CSCC[C@H](NC(=O)c1ccc(OCC2COc3ccccc3O2)cc1-c1ccco1)C(=O)OC(C)C (stereo not given in full) | 99 |
| CSCC[C@H](NC(=O)c1ccc(NC(=O)Cc2csc(N)n2)cc1-c1ccsc1)C(=O)OC(C)C | 123 |
| CSCC[C@H](NC(=O)c1ccc(NC(=O)Cc2csc(N)n2)cc1-c1ccco1)C(=O)OC(C)C | 110 |
| CSCC[C@H](NC(=O)c1ccc(NC(=O)Cc2csc(N)n2)cc1-c1cncc2ccccc12)C(=O)OC(C)C | 252 |
| CSCC[C@H](NC(=O)c1ccc(OCC2COc3ccccc3O2)cc1-c1ccoc1)C(=O)OC(C)C (stereo not given in full) | 61 |

Species on record: Rattus norvegicus
Assay: Inhibition of FTase-mediated RAS prenylation in RASMC at 2 uM after 72 hrs by Western blotting analysis
Method in brief: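 Rat aortic smooth muscle cells were incubated for 72 h with or without test ester (25–400 µM) or with the HMG-CoA reductase inhibitor simvastatin (2 µM) as positive control. Total cell lysates were then prepared and Ras prenylation was assessed by western blot using an anti-Ras antibody (clone RAS10).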

| SMILES | inhibition |
| --- | --- |
| CCC(C)(C)C(=O)O[C@H]1C[C@@H](C)C=C2C=C[C@H](C)[C@H](CC[C@@H]3C[C@@H](O)CC(=O)O3)[C@H]21 | Active |
